How the values were obtained:
BxPC-3 xenograft = experiment: Efficacy study in BxPC-3 pancreatic cancer xenograft mouse model; assay type: in vivo
Method in brief: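 Female Foxn nu/nu mice (4 weeks old on arrival) received 3.5 × 10^6 BxPC-3 cells in 50:50 Cultrex BME:DMEM, injected subcutaneously into the right hind flank. At ~95 mm3 they were stratified into four groups of eight. […] Dosing ran 21 days, then 25 days of follow-up. Caliper volume, (W² × L)/2, and body weight were recorded biweekly. Analysis used a mixed model with Dunnett post hoc.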

[1] = previously measured; cited from earlier work
[2] = biological target: human placental alkaline phosphatase (Homo sapiens, UniProt P05187); experiment: Hydrolysis in human placental alkaline phosphatase solution; assay type: in vitro ADME; settings: human placental ALP 0.5 unit/mL, prodrug 100 μM, Tris pH 7.6, 37 °C
human placental alkaline phosphatase, sequence (P05187 23-535): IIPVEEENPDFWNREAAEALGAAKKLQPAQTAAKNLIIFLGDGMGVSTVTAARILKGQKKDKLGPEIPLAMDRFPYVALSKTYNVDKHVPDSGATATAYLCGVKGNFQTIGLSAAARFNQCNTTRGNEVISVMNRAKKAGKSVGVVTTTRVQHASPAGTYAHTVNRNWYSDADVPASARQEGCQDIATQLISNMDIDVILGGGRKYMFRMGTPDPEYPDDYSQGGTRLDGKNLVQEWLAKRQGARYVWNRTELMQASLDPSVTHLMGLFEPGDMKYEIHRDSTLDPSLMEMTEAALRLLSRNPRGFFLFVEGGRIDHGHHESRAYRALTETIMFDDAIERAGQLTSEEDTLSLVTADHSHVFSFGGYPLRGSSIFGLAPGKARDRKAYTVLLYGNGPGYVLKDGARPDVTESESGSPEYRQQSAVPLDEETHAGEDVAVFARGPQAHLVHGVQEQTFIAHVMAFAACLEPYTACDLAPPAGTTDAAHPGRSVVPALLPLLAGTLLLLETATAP

[3] = through a range of pH's; cited from earlier work

## CC(=O)O[C@H]1C(=O)[C@@]2(C)[C@H]([C@H](OC(=O)c3ccccc3)[C@]3(O)C[C@H](OC(=O)[C@H](O)[C@@H](NC(=O)c4ccccc4)c4ccccc4)C(C)=C1C3(C)C)[C@]1(OC(C)=O)CO[C@@H]1C[C@@H]2O [Paclitaxel, paclitaxel, reference compound]
BxPC-3 xenograft; 12.5 mg/kg IV QWK in Cremophor EL, following the 21-day dosing period
  Tumor growth inhibition (TGI): 78%
BxPC-3 xenograft; 12.5 mg/kg IV QWK in Cremophor EL, following the 25-day observation period
  Tumor growth inhibition (TGI): 51%
[1]
  Oral bioavailability: < 6%

## CC(=O)O[C@H]1C(=O)[C@@]2(C)[C@H]([C@H](OC(=O)c3ccccc3)[C@]3(O)C[C@H](OC(=O)[C@H](OC(=O)OCc4cc(P(=O)(O)O)ccc4OP(=O)(O)O)[C@@H](NC(=O)c4ccccc4)c4ccccc4)C(C)=C1C3(C)C)[C@]1(OC(C)=O)CO[C@@H]1C[C@@H]2O [Compound 8vi, (3-((((((1S,2 R)-1-benzamido-3-(((2aR,4S,4aS,6 R,9S,11S,12S,12aR,12bS)-6,12b-diacetoxy-12-(benzoyloxy)-4,11-dihydroxy-4ª,8,13,13-tetramethyl−5-oxo-2ª,3,4,4ª,5,6,9,10,11,12,12ª,12b-dodecahydro-1H-7,11-methanocyclodeca[3,4]benzo[1,2-b]oxet-9-yl)oxy)-3-oxo-1-phenylpropan-2-yl)oxy)carbonyl)oxy)methyl)-4-(phosphonooxy)phenyl)phosphonic acid]
BxPC-3 xenograft; 25 mg/kg PO QOD in saline, following the 21-day dosing period
  Tumor growth inhibition (TGI): –15%
BxPC-3 xenograft; 75 mg/kg PO QOD in saline, following the 25-day observation period
  Tumor growth inhibition (TGI): 84%
BxPC-3 xenograft; 25 and 75 mg/kg PO QOD, 21 days
  Toxicity during dosing: no appreciable toxicity
[2]
  Hydrolysis rate in ALP (drug formation rate): 1.44 pmol/min

## CNC(=O)c1ccc(N2C(=S)N(c3ccc(C#N)c(C(F)(F)F)c3)C(=O)C2(C)C)cc1F [Enzalutamide, enzalutamide]
[3]
  Solubility in water: < 0.1 µg/mL

## CC(=O)O[C@H]1C(=O)[C@@]2(C)[C@H]([C@H](OC(=O)c3ccccc3)[C@]3(O)C[C@H](OC(=O)[C@H](OC(=O)OCc4cc(C(=O)O)ccc4OP(=O)(O)O)[C@@H](NC(=O)c4ccccc4)c4ccccc4)C(C)=C1C3(C)C)[C@]1(OC(C)=O)CO[C@@H]1C[C@@H]2O [Compound 8i, 3-((((((1S,2 R)-1-benzamido-3-(((2aR,4S,4aS,6 R,9S,11S,12S,12aR,12bS)-6,12b-diacetoxy-12-(benzoyloxy)-4,11-dihydroxy-4a,8,13,13-tetramethyl-5-oxo-2a,3,4,4a,5,6,9,10,11,12,12a,12b-dodecahydro-1H-7,11-methanocyclodeca[3,4]benzo[1,2-b]oxet-9-yl)oxy)-3-oxo-1-phenylpropan−2-yl)oxy)carbonyl)oxy)methyl)-4-(phosphonooxy)benzoic acid]
[2]
  Hydrolysis rate in ALP (drug formation rate): 2.13 pmol/min
